Source: PubChem
SMARCA2 act: SMARCA2 function activation, primary screen; activation, % at 9.1 µM; MG213 cells, MMTV-luciferase reporter, dexamethasone, overnight; 370,000 tested, 1% active; in the data active = activation above about 7.8%;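 note: 0% = vehicle wells and 100% = reference activator wells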
GalR3 antag: antagonists of human GalR3; O60755; HEK293 GalR3-CNG cAMP membrane potential fluorescence; galR3 body fused to GalR1 C-terminus; inhibition, % at 3 µM; 360,000 tested, 0.44% active; AID 651719;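 active = inhibition above the screen-wide average plus 3 SD, cut at about 13% in these data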;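 note: forskolin and galanin both at EC90 stimulate the cells; cAMP rise reported by CNG channel membrane potential dye signal; 0% = forskolin plus galanin with DMSO and 100% = forskolin alone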
NR2F2 inh: NR2F2 (human) inhibition, primary screen | AID 686940 | P24468 | 370,000 tested, 0.7% active | HEK293T NGFI-A luciferase reporter, luminescence | inhibition, % at 8.6 µM;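 active = inhibition above a per-plate cutoff, mean inhibition of test wells between control levels plus 3 SD, cut at about 38% in these data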;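 note: cells cotransfected with COUP-TFII expression vector driving the NGFI-A reporter; 0% = median of COUP-TF2 test wells and 100% = reporter-only cells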
Target sequence (P24468 whole entry, looked up): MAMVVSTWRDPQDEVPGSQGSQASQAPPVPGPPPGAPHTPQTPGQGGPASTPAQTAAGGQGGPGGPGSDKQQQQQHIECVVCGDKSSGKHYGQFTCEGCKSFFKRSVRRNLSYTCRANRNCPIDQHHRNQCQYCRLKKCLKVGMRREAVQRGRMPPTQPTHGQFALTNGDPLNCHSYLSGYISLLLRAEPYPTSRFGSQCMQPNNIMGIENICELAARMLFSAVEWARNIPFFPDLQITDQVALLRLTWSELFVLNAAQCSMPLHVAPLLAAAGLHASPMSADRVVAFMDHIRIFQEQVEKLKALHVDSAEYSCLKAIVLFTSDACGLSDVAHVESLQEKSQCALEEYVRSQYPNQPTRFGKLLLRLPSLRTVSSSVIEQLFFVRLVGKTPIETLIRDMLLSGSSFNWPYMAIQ
NR2E3 ag-1: activates human photoreceptor nuclear receptor NR2E3; GST-NR2E3/biotin-RetCOR TR-FRET, 1536-well; inhibition of corepressor binding, % at 4.78 µM; 320,000 tested, 0.12% active; AID 2300;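 active = percent inhibition above the cutoff of mean plus 3 SD of all tested compounds, set per screening campaign, cut at about 20% in these data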;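 note: 0% = DMSO wells and 100% = biotin wells as full block of FRET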
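system = GST-tagged NR2E3 plus biotinylated RetCOR corepressor | input = 1.35 nM GST-NR2E3 | also added = 7 nM biotin-RetCOR | schedule = 5 h incubation at 4 °C | measured by = TR-FRET with europium anti-GST and streptavidin-D2, 340 nm excitation | read-out = percent loss of FRET ratio relative to control wells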
NR2E3 ag-2: activates human NR2E3 receptor; Q9Y5X4; 360,000 tested, 0.35% active; inhibition of corepressor binding, % at 3.98 µM; CHO-S Gal4-NCOR/VP16-NR2E3 two-hybrid, luciferase;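 active = inhibition above the mean of all tested compounds plus 3 SD, cut at about 70% in these data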;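 note: 0% = DMSO with NR2E3 transfected cells and 100% = cells lacking NR2E3 construct; higher means lower luciferase signal from less NR2E3 corepressor binding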
Numbers without * were called inactive; ! = repeats disagree. Sampled rows, rich in hits. Any-hit rate of the full collection: about 2.2%.

`CC[C@H](C)C1OC(=O)[C@@H](C)[C@@H](CC)NC(=O)[C@H](C)N(C)C(=O)C(C)(C)C(=O)C(C)NC(=O)[C@H](Cc2ccc(OC)cc2)N(C)C(=O)[C@H](C(C)C)N(C)C(=O)CNC(=O)[C@H](CC(C)C)N(C)C(=O)CNC1=O` (some centres undefined) gave NR2E3 ag-2 81*.
For O=C(N/N=C/c1ccccc1OCc1ccccc1)c1cccs1 the results were SMARCA2 act 7.9*, GalR3 antag -7, NR2F2 inh -32, NR2E3 ag-1 3 and NR2E3 ag-2 -22.
`COc1ccc(C(=O)OCCCN(C)C2CN(Cc3cn(Cc4ccccc4Cl)nn3)S(=O)(=O)C2)cc1OC` (centres undefined) gave SMARCA2 act -1 and NR2F2 inh 13.
For COc1cc(/C=C2/SC(=S)NC2=O)ccc1OS(=O)(=O)c1ccc(C)cc1 the results were NR2E3 ag-1 -3 and NR2E3 ag-2 77*.
Screening COc1ccc(CCNC(=O)c2ccc3ccccc3n2)cc1OC returned SMARCA2 act -2, GalR3 antag -5, NR2F2 inh 6, NR2E3 ag-1 6 and NR2E3 ag-2 -22.
For Cc1ccccc1CN1CCCCC(NC(=O)C2CCC2)C1=O (centres undefined) the results were SMARCA2 act -1 and NR2F2 inh -5.
Screening O=c1c2c(n3nnnc3n1-c1ccccc1)-c1ccccc1CC21CCCC1 returned SMARCA2 act -1, GalR3 antag 14*, NR2F2 inh -5, NR2E3 ag-1 2 and NR2E3 ag-2 4.
Screening Cc1cc(C)c(C(=O)/C=C/c2ccc(C(C)C)cc2)c(=O)[nH]1 returned SMARCA2 act -6, GalR3 antag -4, NR2F2 inh -2, NR2E3 ag-1 -4 and NR2E3 ag-2 82*.
For Cc1cc(N2CCN(c3cccc(C(F)(F)F)c3)CC2)n2ncnc2n1 the results were SMARCA2 act -1, GalR3 antag 0, NR2F2 inh -2, NR2E3 ag-1 -3 and NR2E3 ag-2 -7.
COCCCNC(=O)C[C@H]1C[C@@]2(C(=O)OC)C(=C[C@H](C3CCCC3)O[C@@H]2C)N(CCc2ccc(OC)c(OC)c2)C1=O was read as SMARCA2 act 1 and NR2F2 inh 8.
Screening CN(C)c1ccc(C=c2c3ccccc3n3c2cc(-c2ccc(Cl)cc2)[n+]3C)cc1 returned SMARCA2 act -9, GalR3 antag -3, NR2F2 inh 59* and NR2E3 ag-2 7.
For C[C@@H]1CCN(C2CC2)S(=O)(=O)c2ccc(N3CCC[C@H]3CO)cc2O1 the results were SMARCA2 act -1 and NR2F2 inh -14.
CCCCN(C(=O)c1cc(-c2ccncc2)nc2ccccc12)c1c(N)n(CC(C)C)c(=O)[nH]c1=O was read as SMARCA2 act 7.9*, GalR3 antag -3, NR2F2 inh 9 and NR2E3 ag-2 -1.
Screening CC(C)(C)C1CCC(=NNC(=O)c2ccccc2-n2cccc2)CC1 (centres undefined) returned SMARCA2 act 11*, GalR3 antag -3, NR2F2 inh -22, NR2E3 ag-1 -1 and NR2E3 ag-2 -2.
For CN(C)S(=O)(=O)c1cccc(C(=O)NC2CCCc3ccccc32)c1 (centres undefined) the results were SMARCA2 act -1, GalR3 antag -5, NR2F2 inh 19, NR2E3 ag-1 1 and NR2E3 ag-2 -10.
`C=C1C(=O)[C@]23C[C@H]1CC[C@H]2[C@]1(C)[C@@H](OC(C)=O)CC[C@@](C)(C(=O)O)[C@H]1C[C@@H]3OC(C)=O` gave SMARCA2 act 7.9*, GalR3 antag -2, NR2F2 inh -13 and NR2E3 ag-2 19.
Screening COc1ccc(Cn2c(SCc3ccc(C)cc3)nc3cc(OC)c(OC)cc3c2=N)cc1Cl returned SMARCA2 act 9.2*, GalR3 antag -6, NR2F2 inh 6, NR2E3 ag-1 0 and NR2E3 ag-2 15.
O=C(CSC1=NCCS1)Nc1nc2c(s1)CCCC2 was read as SMARCA2 act 7.9*, GalR3 antag -4, NR2F2 inh -24, NR2E3 ag-1 -4 and NR2E3 ag-2 -37.
Screening Cc1cc(O)c(/C=N/OCc2ccc(Cl)cc2Cl)c(=O)o1 returned SMARCA2 act 2, GalR3 antag -5, NR2F2 inh 2, NR2E3 ag-1 2 and NR2E3 ag-2 -5.
`COC(=O)N=Nc1c(O)[nH]c2ccc(Br)cc12` gave SMARCA2 act -3, GalR3 antag 1, NR2F2 inh 14, NR2E3 ag-1 -5 and NR2E3 ag-2 -31.
Screening O=C(C1CCCO1)N1CCN(C2=Nc3ccccc3Sc3ccccc32)CC1 (centres undefined) returned SMARCA2 act -1 and NR2F2 inh 17.
Screening CC1CCN(Cc2nnnn2CCCC(=O)NCCN2CCOCC2)CC1 returned SMARCA2 act 1, GalR3 antag 0, NR2F2 inh -7, NR2E3 ag-1 4 and NR2E3 ag-2 -27.
`Cc1cc(C)n(-c2nc(NC(C)(C)C)nc(NC(C)(C)C)n2)n1` gave SMARCA2 act 0, GalR3 antag -5, NR2F2 inh 8, NR2E3 ag-1 -1 and NR2E3 ag-2 105*.
C(=C\c1ccccc1)/CN1CCN(c2ncnc3c2oc2ccccc23)CC1 was read as SMARCA2 act -7, GalR3 antag -5, NR2F2 inh 29, NR2E3 ag-1 1 and NR2E3 ag-2 98*.
For O=C(NCCO)[C@H](Cc1ccccc1)NC1(C(=O)NCCc2c[nH]c3ccccc23)CCCCC1 the results were NR2F2 inh -8.
Screening CCC[C@H]1[C@@H](OC(=O)N2CCOCC2)CC[C@@]23CCCN2C(=O)CCC[C@@H]13 returned NR2F2 inh 11.
Screening NC(=O)c1ncc(C(F)(F)F)cc1Cl returned SMARCA2 act 0, GalR3 antag -2, NR2F2 inh -2, NR2E3 ag-1 5 and NR2E3 ag-2 -37.
`Cc1ccc(OCCSCc2nc3ccccc3[nH]2)cc1` gave SMARCA2 act -1, GalR3 antag 18*, NR2F2 inh 24, NR2E3 ag-1 -2 and NR2E3 ag-2 22.
For O=C(O)COn1c(-c2ccccc2)nc2ccc([N+](=O)[O-])cc21 the results were SMARCA2 act 7.8*, GalR3 antag -3, NR2F2 inh -44, NR2E3 ag-1 5 and NR2E3 ag-2 -215.
CCOC(=O)[C@@]12CN(C(=O)OC(C)(C)C)CC=C1N(Cc1ccc(OC)cc1)C(=O)[C@H]2CC(=O)NCc1cccs1 was read as SMARCA2 act -1 and NR2F2 inh 5.
Screening COc1ccc(O)c(-c2nc(N)nc(N)n2)c1 returned SMARCA2 act 5, GalR3 antag -3, NR2F2 inh -2, NR2E3 ag-1 -5 and NR2E3 ag-2 -45.
Cc1ccc(N2C(=O)c3cccc4c(N)ccc(c34)C2=O)c2cccnc12 was read as SMARCA2 act -2, GalR3 antag 19*, NR2F2 inh -43, NR2E3 ag-1 -1 and NR2E3 ag-2 -23.
